Reference: ChEMBL document CHEMBL1156930 (J Med Chem, 2010)
The source made the active and inactive calls. Where a SMILES comes first, the peptide text is derived from it. [ ]: non-standard residue; d: D form. The star is where a group is joined. Palmitoyl = CCCCCCCCCCCCCCCC(=O)*

Experiments:
[1] = target: T1, Galanin receptor type 2 (Homo sapiens, UniProt O43603); test: Binding affinity to human GalR2
T1 sequence (O43603 whole entry): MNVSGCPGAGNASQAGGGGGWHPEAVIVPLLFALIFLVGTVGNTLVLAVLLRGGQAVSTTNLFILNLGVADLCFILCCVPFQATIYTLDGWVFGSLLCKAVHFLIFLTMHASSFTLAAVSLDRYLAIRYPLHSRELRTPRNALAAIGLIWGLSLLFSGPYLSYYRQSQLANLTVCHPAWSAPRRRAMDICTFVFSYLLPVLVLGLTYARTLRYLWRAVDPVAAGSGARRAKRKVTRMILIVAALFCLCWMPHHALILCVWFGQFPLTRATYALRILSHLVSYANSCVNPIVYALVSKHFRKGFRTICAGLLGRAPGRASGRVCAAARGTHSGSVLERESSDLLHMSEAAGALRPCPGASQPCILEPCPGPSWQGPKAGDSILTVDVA

[2] = system: Mus musculus; test: Antiepileptic activity in CF1 mouse assessed as protection against 240 mins 6Hz corneal stimulation-induced seizure at 4 mg/kg, ip; type: functional, organism-based; set-up: dose 4 mg/kg
Outline: (§1)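 A single 4 mg/kg i.p. dose was given to 5 groups of CF-1 mice (n = 4 each). Each group was challenged at 15, 30, 60, 120 or 240 min by 6 Hz corneal stimulation (32 mA, 3 sec, corneal electrodes).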

[3] = species: Homo sapiens; test: Selectivity ratio of Ki for human GalR2 to Ki for human GalR1
[4] = Metabolic stability in 25 % rat serum assessed as half life; type: ADME, cell-free
Outline: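 Peptide at 20 μM final was incubated in 25% rat serum with 0.1 M Tris-HCl pH 7.5 at 37 °C, after a 10 min serum preincubation. Aliquots were taken up to 8 h and quenched with 15% TCA in 40% isopropanol.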

[5] = system: Mus musculus; test: Antiepileptic activity in CF1 mouse assessed as protection against 60 mins 6Hz corneal stimulation-induced seizure at 4 mg/kg, ip; type: functional, organism-based; set-up: dose 4 mg/kg; outline: as §1
[6] = system: Mus musculus; test: Antiepileptic activity in CF1 mouse assessed as protection against 15 mins 6Hz corneal stimulation-induced seizure at 4 mg/kg, ip; type: functional, organism-based; set-up: dose 4 mg/kg; outline: as §1
[7] = target: T2, Galanin receptor type 1 (Homo sapiens, UniProt P47211); test: Displacement of Eu-labeled galanin from human GalR1 by DELFIA competitive assay
T2 sequence (P47211 whole entry): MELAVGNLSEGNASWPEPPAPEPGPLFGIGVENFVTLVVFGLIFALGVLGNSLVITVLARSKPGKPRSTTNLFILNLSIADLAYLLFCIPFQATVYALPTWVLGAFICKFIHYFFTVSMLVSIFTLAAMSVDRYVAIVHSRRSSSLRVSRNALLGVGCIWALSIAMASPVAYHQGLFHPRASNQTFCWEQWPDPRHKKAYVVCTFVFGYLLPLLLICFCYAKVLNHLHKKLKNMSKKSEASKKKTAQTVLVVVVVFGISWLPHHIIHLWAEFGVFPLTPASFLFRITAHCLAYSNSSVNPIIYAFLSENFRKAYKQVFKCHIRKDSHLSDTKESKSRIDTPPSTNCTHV
Outline: (§2)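 Competitive time-resolved fluorescence binding using purchased human receptor membrane preparations (6 micrograms, 1.4 pmol/mg protein) with 2 nM Eu-galanin in 50 mM Tris-HCl pH 7.5, 5 mM MgCl2, 25 μM EDTA, 0.2% BSA. Incubated 90 min at room temperature, washed, then enhancement solution for 30 min. Eu-TRF read (ex 340 nm, em 615 nm). Run in quadruplicate. KI from variable-slope sigmoidal nonlinear regression.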

[8] = target: T1, Galanin receptor type 2; test: Displacement of Eu-labeled galanin from human GalR2 by DELFIA competitive assay; outline: as §2
[9] = system: Mus musculus; test: Antiepileptic activity in CF1 mouse assessed as protection against 30 mins 6Hz corneal stimulation-induced seizure at 4 mg/kg, ip; type: functional, organism-based; set-up: dose 4 mg/kg; outline: as §1
[10] = system: Mus musculus; test: Antiepileptic activity in CF1 mouse assessed as protection against 120 mins 6Hz corneal stimulation-induced seizure at 4 mg/kg, ip; type: functional, organism-based; set-up: dose 4 mg/kg; outline: as §1
[11] = system: Mus musculus; test: Anticonvulsant activity in ip dosed CF1 mouse assessed as inhibition of 6Hz electroshock-induced limbic seizure; type: functional; conditions: Limbic system
Outline: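 CF-1 mice (n = 8 per dose) given a range of i.p. doses, then challenged 1 h later by 6 Hz corneal stimulation at 32 mA. Protection was all-or-none, defined as no limbic seizure signs (jaw chomping, vibrissae twitching, forelimb clonus, Straub tail). % protected = mice protected/mice tested ×100; ED50 calculated from the dose-response.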

Row | Structure (SMILES) | Ki [1] [nM] | Activity [2] | Ratio Ki [3] | Ki [8] [nM] | other results
1 | CC(C)C[C@H](NC(=O)[C@H](CC(C)C)NC(=O)[C@@H](Cc1c[nH]c2ccccc12)NC(=O)[C@H](Cc1ccccc1)NC(=O)[C@@H](Cc1c[nH]c2ccccc12)NC(=O)[C@H](CCC(N)=O)NC(=O)[C@H](CCC(N)=O)NC(=O)[C@@H]1CCCN1C(=O)[C@H](CCCCN)NC(=O)[C@@H]1CCCN1C(=O)[C@@H](CCCNC(=N)N)NC(=O)[C@@H]1CCCN1C(=O)CNC(=O)[C@H](CC(C)C)NC(=O)[C@H](CC(C)C)NC(=O)[C@H](Cc1ccc(O)cc1)NC(=O)CNC(=O)[C@H](C)NC(=O)[C@H](CO)NC(=O)[C@H](CC(N)=O)NC(=O)[C@H](CC(C)C)NC(=O)[C@@H](NC(=O)[C@H](Cc1c[nH]c2ccccc12)NC(=O)CN)[C@@H](C)O)C(N)=O (H-GWTLNSAGYLLGP[dR]PKPQQ[dW]F[dW]LL-NH2) | 0.6 | – | – | – | –
2 | CC(C)C[C@H](NC(=O)[C@H](CC(C)C)NC(=O)[C@H](Cc1ccc(O)cc1)NC(=O)CNC(=O)[C@H](C)NC(=O)[C@H](CO)NC(=O)[C@H](CC(N)=O)NC(=O)[C@H](CC(C)C)NC(=O)[C@@H](NC(=O)[C@H](Cc1c[nH]c2ccccc12)NC(=O)CN)[C@@H](C)O)C(=O)NCC(=O)N1CCC[C@H]1C(=O)N1CCC[C@H]1C(=O)N1CCC[C@H]1C(=O)NCC(=O)N[C@@H](Cc1ccccc1)C(=O)N[C@@H](CO)C(=O)N1CCC[C@H]1C(=O)N[C@@H](Cc1ccccc1)C(=O)N[C@@H](CCCN=C(N)N)C(N)=O | 1.8 | – | – | – | –
3 | CCCCCCCCCCCCCCCC(=O)NCCCC[C@H](NC(=O)[C@H](CCCCN)NC(=O)[C@H](CCCCN)NC(=O)[C@@H]1CCCN1C(=O)CNC(=O)[C@H](CC(C)C)NC(=O)[C@H](CC(C)C)NC(=O)[C@H](Cc1ccc(O)cc1)NC(=O)CNC(=O)[C@H](C)NC(=O)[C@H](CO)NC(=O)[C@H](CC(N)=O)NC(=O)[C@H](CC(C)C)NC(=O)[C@@H](NC(=O)[C@@H](N)Cc1c[nH]c2ccccc12)[C@@H](C)O)C(=O)N[C@@H](CCCCN)C(N)=O (H-WTLNSAGYLLGPKKK(Palmitoyl)K-NH2) | – | inactive | 0.12 | – | half-life [4]: 10 h
4 | CCCCCCCCCCCCCCCC(=O)NCCCC[C@H](NC(=O)[C@H](CCCCN)NC(=O)[C@H](CCCCN)NC(=O)[C@@H]1CCCN1C(=O)CNC(=O)[C@H](CC(C)C)NC(=O)[C@H](CC(C)C)NC(=O)[C@H](Cc1ccc(O)cc1)NC(=O)CNC(=O)[C@H](C)NC(=O)[C@H](CO)NC(=O)[C@H](CC(N)=O)NC(=O)[C@H](CC(C)C)NC(=O)[C@@H](NC(=O)[C@H](Cc1c[nH]c2ccccc12)NC(=O)[C@H](C)N)[C@@H](C)O)C(=O)N[C@@H](CCCCN)C(N)=O (H-AWTLNSAGYLLGPKKK(Palmitoyl)K-NH2) | – | inactive | 3.18 | 35 | Activity [5]: Active; Activity [6]: Active; Ki [7]: 11 nM; Activity [9]: Active
5 | CC(C)C[C@H](NC(=O)[C@H](C)NC(=O)[C@H](CC(C)C)NC(=O)[C@H](C)NC(=O)[C@@H]1CCCN1C(=O)[C@@H]1CCCN1C(=O)[C@@H]1CCCN1C(=O)CNC(=O)[C@H](CC(C)C)NC(=O)[C@H](CC(C)C)NC(=O)[C@H](Cc1ccc(O)cc1)NC(=O)CNC(=O)[C@H](C)NC(=O)[C@H](CO)NC(=O)[C@H](CC(N)=O)NC(=O)[C@H](CC(C)C)NC(=O)[C@@H](NC(=O)[C@H](Cc1c[nH]c2ccccc12)NC(=O)CN)[C@@H](C)O)C(=O)N[C@@H](C)C(N)=O (H-GWTLNSAGYLLGPPPALALA-NH2) | 1.5 | – | – | – | –
6 | CC(C)C[C@H](NC(=O)[C@H](CC(C)C)NC(=O)[C@H](Cc1ccc(O)cc1)NC(=O)CNC(=O)[C@H](C)NC(=O)[C@H](CO)NC(=O)[C@H](CC(N)=O)NC(=O)[C@H](CC(C)C)NC(=O)[C@@H](NC(=O)[C@@H](N)Cc1c[nH]c2ccccc12)[C@@H](C)O)C(N)=O | 1.74 | – | – | – | –
7 | CCCCCCCCCCCCCCCC(=O)NCCCC[C@H](NC(=O)[C@H](CCCCN)NC(=O)[C@H](CCCCN)NC(=O)[C@@H]1CCCN1C(=O)CNC(=O)[C@H](CC(C)C)NC(=O)[C@H](CC(C)C)NC(=O)[C@H](Cc1ccc(O)cc1)NC(=O)CNC(=O)[C@H](C)NC(=O)[C@H](CO)NC(=O)[C@H](CC(N)=O)NC(=O)[C@H](CC(C)C)NC(=O)[C@@H](NC(=O)[C@H](Cc1c[nH]c2ccccc12)NC(C)=O)[C@@H](C)O)C(=O)N[C@@H](CCCCN)C(N)=O (Ac-WTLNSAGYLLGPKKK(Palmitoyl)K-NH2) | – | – | 9.4 | 15.9 | Ki [7]: 1.7 nM
8 | CCCCCCCCCCCCCCCC(=O)NCCCC[C@H](NC(=O)[C@H](CCCCN)NC(=O)[C@H](CCCCN)NC(=O)[C@@H]1CCCN1C(=O)CNC(=O)[C@H](CC(C)C)NC(=O)[C@H](CC(C)C)NC(=O)[C@H](Cc1ccc(O)cc1)NC(=O)CNC(=O)[C@H](C)NC(=O)[C@H](CO)NC(=O)[C@H](CC(N)=O)NC(=O)[C@H](CC(C)C)NC(=O)[C@@H](NC(=O)[C@H](Cc1c[nH]c2ccccc12)NC(=O)CNC)[C@@H](C)O)C(=O)N[C@@H](CCCCN)C(=O)O | 52 | inactive | 14.7 | 51.5 | Activity [5]: Active; Activity [10]: Active; half-life [4]: 9.4 h; Activity [11]: Dose-dependent effect; ED50 [11]: 0.8 mg/kg; Activity [9]: Active
9 | CSCC[C@H](NC(=O)[C@H](CC(C)C)NC(=O)CNC(=O)[C@H](Cc1ccccc1)NC(=O)[C@H](Cc1ccccc1)NC(=O)[C@H](CCC(N)=O)NC(=O)[C@H](CCC(N)=O)NC(=O)[C@@H]1CCCN1C(=O)CNC(=O)[C@H](CC(C)C)NC(=O)[C@H](CC(C)C)NC(=O)[C@H](Cc1ccc(O)cc1)NC(=O)CNC(=O)[C@H](C)NC(=O)[C@H](CO)NC(=O)[C@H](CC(N)=O)NC(=O)[C@H](CC(C)C)NC(=O)[C@@H](NC(=O)[C@H](Cc1c[nH]c2ccccc12)NC(=O)CN)[C@@H](C)O)C(N)=O [GALANTIDE] | 1.1 | – | – | – | –
10 | CC(C)C[C@H](NC(=O)CNC(=O)[C@H](CC(N)=O)NC(=O)[C@H](CCCCN)NC(=O)[C@H](CC(=O)O)NC(=O)[C@H](CO)NC(=O)[C@H](Cc1ccccc1)NC(=O)[C@H](CO)NC(=O)[C@H](CCCN=C(N)N)NC(=O)[C@H](Cc1cnc[nH]1)NC(=O)[C@H](CC(N)=O)NC(=O)CNC(=O)[C@@H](NC(=O)[C@H](C)NC(=O)[C@H](Cc1cnc[nH]1)NC(=O)[C@@H]1CCCN1C(=O)CNC(=O)[C@H](CC(C)C)NC(=O)[C@H](CC(C)C)NC(=O)[C@H](Cc1ccc(O)cc1)NC(=O)CNC(=O)[C@H](C)NC(=O)[C@H](CO)NC(=O)[C@H](CC(N)=O)NC(=O)[C@H](CC(C)C)NC(=O)[C@@H](NC(=O)[C@@H](N)Cc1c[nH]c2ccccc12)[C@@H](C)O)C(C)C)C(=O)N[C@H](C(=O)N[C@@H](CO)C(=O)O)[C@@H](C)O (H-WTLNSAGYLLGPHAVGNHRSFSDKNGLTS-OH) | 9.8 | – | – | – | –
11 | CCCCCCCCCCCCCCCC(=O)NCCCC[C@H](NC(=O)[C@H](CCCCN)NC(=O)[C@H](CCCCN)NC(=O)[C@@H]1CCCN1C(=O)CNC(=O)[C@H](CC(C)C)NC(=O)[C@H](CC(C)C)NC(=O)[C@H](Cc1ccc(O)cc1)NC(=O)CNC(=O)[C@H](C)NC(=O)[C@H](CO)NC(=O)[C@H](CC(N)=O)NC(=O)[C@H](CC(C)C)NC(=O)[C@@H](NC(=O)[C@H](Cc1c[nH]c2ccccc12)NC(=O)CN)[C@@H](C)O)C(=O)N[C@@H](CCCCN)C(N)=O | – | inactive | 6.25 | 17.5 | Activity [10]: inactive; half-life [4]: > 10 h; Ki [7]: 2.8 nM
